pEC50, pKi: −log10 of the molar value.
Legend:
[1] = target: T1, Retinoic acid receptor RXR-gamma (Homo sapiens, UniProt P48443); assay: Binding affinity to RXRgamma; settings: for pKi: read-out: Ki
T1 sequence (P48443 whole entry): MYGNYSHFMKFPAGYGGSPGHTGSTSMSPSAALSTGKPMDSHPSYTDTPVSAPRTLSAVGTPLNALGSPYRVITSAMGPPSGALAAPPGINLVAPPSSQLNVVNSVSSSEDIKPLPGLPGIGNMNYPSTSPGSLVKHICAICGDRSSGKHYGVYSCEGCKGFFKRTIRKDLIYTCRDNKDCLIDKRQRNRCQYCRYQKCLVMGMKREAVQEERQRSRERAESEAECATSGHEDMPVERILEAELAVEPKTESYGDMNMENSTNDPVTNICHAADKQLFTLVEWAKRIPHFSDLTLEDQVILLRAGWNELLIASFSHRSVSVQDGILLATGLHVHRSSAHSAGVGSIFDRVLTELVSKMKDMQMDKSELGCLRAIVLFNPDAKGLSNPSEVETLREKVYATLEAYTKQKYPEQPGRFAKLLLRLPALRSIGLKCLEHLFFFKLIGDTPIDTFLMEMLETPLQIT

[2] = target: T2, Retinoic acid receptor RXR-alpha (Homo sapiens, UniProt P19793); assay: Transactivation of RXRalpha in CV1 cells by cotransfection assay; assay type: functional, cell-based, CV-1; settings: for pEC50: read-out: EC50; for EC50: cv-1
T2 sequence (P19793 whole entry): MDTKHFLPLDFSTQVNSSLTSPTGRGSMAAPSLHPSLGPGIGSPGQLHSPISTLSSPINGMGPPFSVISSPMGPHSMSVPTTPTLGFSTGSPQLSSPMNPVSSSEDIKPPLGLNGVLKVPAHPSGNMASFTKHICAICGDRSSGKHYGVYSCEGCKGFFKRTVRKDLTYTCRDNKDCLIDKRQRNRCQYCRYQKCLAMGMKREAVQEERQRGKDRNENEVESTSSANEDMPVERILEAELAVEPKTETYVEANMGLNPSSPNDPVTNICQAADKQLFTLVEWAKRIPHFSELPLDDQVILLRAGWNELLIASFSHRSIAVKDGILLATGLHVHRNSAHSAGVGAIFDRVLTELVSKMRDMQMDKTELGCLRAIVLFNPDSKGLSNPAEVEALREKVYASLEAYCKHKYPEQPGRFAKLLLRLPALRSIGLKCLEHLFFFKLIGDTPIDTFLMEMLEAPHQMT
Method in brief: (§1)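 EC50 taken from a full dose–response curve. Retinoid activity was normalized to the response to ATRA (all-trans retinoic acid). Potency (EC50) is the retinoid concentration that gives 50% of the maximal observed response.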

[3] = target: T2, Retinoic acid receptor RXR-alpha; assay: Binding affinity to RXRalpha; settings: for pKi: read-out: Ki
[4] = target: T3, Retinoic acid receptor RXR-beta (Homo sapiens, UniProt P28702); assay: Transactivation of RXRbeta in CV1 cells by cotransfection assay; assay type: functional, cell-based, CV-1; settings: for pEC50: read-out: EC50; for EC50: cv-1; method in brief: as §1
T3 sequence (P28702 whole entry): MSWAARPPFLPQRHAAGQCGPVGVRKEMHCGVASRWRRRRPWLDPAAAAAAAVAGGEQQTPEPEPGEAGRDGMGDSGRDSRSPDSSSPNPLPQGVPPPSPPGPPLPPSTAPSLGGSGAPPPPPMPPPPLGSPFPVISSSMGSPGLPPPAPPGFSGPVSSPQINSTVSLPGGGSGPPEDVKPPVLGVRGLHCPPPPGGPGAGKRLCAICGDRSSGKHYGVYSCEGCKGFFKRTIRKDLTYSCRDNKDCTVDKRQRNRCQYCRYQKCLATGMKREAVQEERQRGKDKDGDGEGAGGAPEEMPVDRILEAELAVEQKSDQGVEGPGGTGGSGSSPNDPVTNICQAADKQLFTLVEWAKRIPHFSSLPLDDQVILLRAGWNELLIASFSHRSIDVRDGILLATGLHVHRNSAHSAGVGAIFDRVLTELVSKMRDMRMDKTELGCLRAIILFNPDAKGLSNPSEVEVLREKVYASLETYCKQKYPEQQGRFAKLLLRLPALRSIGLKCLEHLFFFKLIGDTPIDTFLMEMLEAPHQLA

[5] = target: T3, Retinoic acid receptor RXR-beta; assay: Binding affinity to RXRbeta; settings: for pKi: read-out: Ki
[6] = target: T1, Retinoic acid receptor RXR-gamma; assay: Transactivation of RXRgamma in CV1 cells by cotransfection assay; assay type: functional, cell-based, CV-1; settings: for pEC50: read-out: EC50; for EC50: cv-1; method in brief: as §1

| Compound | pKi [1] | pEC50 [2] | pKi [3] | pEC50 [4] | pKi [5] | pEC50 [6] | Ki [1] | EC50 [2] | EC50 [4] | Ki [5] | EC50 [6] | Ki [3] |
| --- | --- | --- | --- | --- | --- | --- | --- | --- | --- | --- | --- | --- |
| CC(/C=C/CN(c1cc(C(C)(C)C)cc2c1CCC2(C)C)C(C)C)=C\C(=O)O | 6.92 | 6.60 | 7.17 | 6.67 | 6.52 | 6.58 |  |  |  |  |  |  |
| CCCN(C/C=C/C(C)=C/C(=O)O)c1cc(C(C)(C)C)cc(C(C)(C)C)c1 | 7.42 | 7.00 | 7.77 | 7.16 | 7.47 | 7.20 |  |  |  |  |  |  |
| CCCN(C(=O)/C=C/C(C)=C/C(=O)O)c1cc(C(C)(C)C)cc(C(C)(C)C)c1 | 6.52 | 6.00 | 6.19 | 6.82 | 6.22 | 6.17 |  |  |  |  |  |  |
| CC(/C=C/CN(C)c1cc(C(C)(C)C)cc(C(C)(C)C)c1)=C\C(=O)O | 6.88 | 6.42 | 7.43 | 7.02 | 7.06 | 6.49 |  |  |  |  |  |  |
| CC(/C=C/CNc1cc(C(C)(C)C)cc(C(C)(C)C)c1)=C\C(=O)O |  |  | 6.28 |  |  |  | Not Active | Not Active | Not Active | Not Active | Not Active |  |
| CCCCN(C/C=C/C(C)=C/C(=O)O)c1cc(C(C)(C)C)cc2c1CCC2(C)C | 7.51 | 7.28 | 7.68 | 7.28 | 7.22 | 7.30 |  |  |  |  |  |  |
| CC(/C=C/[C@H]1CCCN1c1ccc2c(c1)C(C)(C)CCC2(C)C)=C\C(=O)O | 6.69 |  | 6.99 | 5.89 | 6.73 | 5.90 |  | Not Active |  |  |  |  |
| CC(/C=C/CN(CC1CC1)c1cc(C(C)(C)C)cc2c1CCC2(C)C)=C\C(=O)O | 6.82 | 6.91 | 7.20 | 7.01 | 6.98 | 7.00 |  |  |  |  |  |  |
| CCN(C/C=C/C(C)=C/C(=O)O)c1cc2c(cc1C)C(C)(C)CCC2(C)C | 7.00 | 7.19 | 7.38 | 6.93 | 6.82 | 6.90 |  |  |  |  |  |  |
| CCN(C/C=C/C(C)=C/C(=O)O)c1cc(C(C)(C)C)cc(C(C)(C)C)c1 | 7.46 | 6.66 | 7.51 | 6.63 | 7.62 | 6.64 |  |  |  |  |  |  |
| CCCN(C/C=C/C(C)=C/C(=O)O)c1ccc2c(c1)C(C)(C)CCC2(C)C | 6.96 | 6.82 | 7.33 | 6.69 | 7.14 | 6.77 |  |  |  |  |  |  |
| CC(/C=C/C(=O)Nc1cc(C(C)(C)C)cc(C(C)(C)C)c1)=C\C(=O)O |  |  |  |  |  |  | Not Active | Not Active | Not Active | Not Active | Not Active | Not Active |
| CCN(C/C=C/C(C)=C/C(=O)O)c1ccc2c(c1)C(C)(C)CCC2(C)C | 6.79 | 6.67 | 6.99 | 6.62 | 6.73 | 6.89 |  |  |  |  |  |  |
| CCCN(C/C=C/C(C)=C/C(=O)O)c1cc(C(C)(C)C)cc2c1CCC2(C)C | 8.00 | 7.66 | 8.10 | 7.68 | 7.92 | 7.72 |  |  |  |  |  |  |
| CCCCCCCCN(C/C=C/C(C)=C/C(=O)O)c1cc(C(C)(C)C)cc(C(C)(C)C)c1 | 6.66 |  | 6.91 |  | 6.90 | 7.46 |  | Not Active | Not Active |  |  |  |
| CC(/C=C/CN(Cc1ccccc1)c1cc(C(C)(C)C)cc(C(C)(C)C)c1)=C\C(=O)O | 6.68 |  | 6.92 |  | 6.62 |  |  | Not Active | Not Active |  | Not Active |  |
| CC(/C=C/C(=O)N(Cc1ccccc1)c1cc(C(C)(C)C)cc(C(C)(C)C)c1)=C\C(=O)O |  |  |  |  |  |  | Not Active | Not Active | Not Active | Not Active | Not Active | Not Active |
| CCCN(C/C=C/C(C)=C/C(=O)O)c1cc2c(cc1C)C(C)(C)CCC2(C)C | 6.68 | 6.64 | 7.74 | 6.67 | 6.79 | 6.65 |  |  |  |  |  |  |
| CCCN(C/C=C/C(C)=C/C(=O)O)c1cc2c(cc1OC)C(C)(C)CCC2(C)C | 6.24 | 6.40 | 6.59 | 6.77 | 6.14 |  |  |  |  |  | Not Active |  |
| CC(C)=CCN(C/C=C/C(C)=C/C(=O)O)c1cc(C(C)(C)C)cc2c1CCC2(C)C | 6.51 |  | 6.60 |  | 6.49 |  |  | Not Active | Not Active |  | Not Active |  |
| CC(/C=C/[C@@H]1CCCN1c1ccc2c(c1)C(C)(C)CCC2(C)C)=C\C(=O)O | 7.00 | 6.75 | 7.68 | 6.79 | 7.20 | 6.83 |  |  |  |  |  |  |
